Columns and labels:
[1] = tested on: Blood; experiment: Metabolic stability in mouse blood assessed as compound conversion to metabolite C7'-C8' E isomer; type: ADME, tissue-based
[2] = tested on: Plasma; experiment: Metabolic stability in human plasma assessed as compound conversion to metabolite C7'-C8' E isomer at 55 uM after 20 mins at 37 degC; type: ADME, cell-free
[3] = tested on: Plasma; experiment: Metabolic stability in mouse plasma assessed as compound conversion to metabolite C7'-C8' E isomer; type: ADME, cell-free
[4] = target: Glycogen synthase kinase-3 beta (Homo sapiens, UniProt P49841); experiment: Inhibition of GSK3-beta by TR-FRET based LanthaScreen assay
Outline: (§1)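 LanthaScreen TR-FRET kinase format, run per the group's earlier protocol. IC50 from two independent experiments; for some compounds, PDGFRα and VEGFR2 values are means ± SD of three independent runs. The FGFR3 used was the K651E mutant.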

[5] = target: Rho-associated protein kinase 2 (Homo sapiens, UniProt O75116); experiment: Inhibition of ROCK2 by Caliper mobility shift assay
Outline: (§2)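 Caliper microfluidic mobility shift readout of substrate phosphorylation, run per the group's earlier kinase protocol. IC50 taken from two independent experiments.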

[6] = target: MAP kinase-interacting serine/threonine-protein kinase 2 (Homo sapiens, UniProt Q9HBH9); experiment: Inhibition of MNK2 by TR-FRET based LanthaScreen assay
Outline: (§3)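 TR-FRET LanthaScreen kinase assay with phosphorylation of a substrate; FGFR3 used as the K651E mutant. IC50 derived from two independent experiments; for some compounds, ALK and cKIT values are averages ± SDs of three independent experiments.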

[7] = target: Ephrin type-A receptor 4 (Homo sapiens, UniProt P54764); experiment: Inhibition of EPHA4 by TR-FRET based LanthaScreen assay; outline: as §1
[8] = target: Non-receptor tyrosine-protein kinase TYK2 (Homo sapiens, UniProt P29597); experiment: Inhibition of TYK2 by TR-FRET based LanthaScreen assay; outline: as §1
[9] = target: Hepatocyte growth factor receptor (Homo sapiens, UniProt P08581); experiment: Inhibition of HGFR by TR-FRET based LanthaScreen assay; outline: as §1
[10] = target: Aurora kinase A (Homo sapiens, UniProt O14965); experiment: Inhibition of Aurora A kinase by Caliper mobility shift assay; outline: as §2
Aurora kinase A, sequence (O14965 whole entry): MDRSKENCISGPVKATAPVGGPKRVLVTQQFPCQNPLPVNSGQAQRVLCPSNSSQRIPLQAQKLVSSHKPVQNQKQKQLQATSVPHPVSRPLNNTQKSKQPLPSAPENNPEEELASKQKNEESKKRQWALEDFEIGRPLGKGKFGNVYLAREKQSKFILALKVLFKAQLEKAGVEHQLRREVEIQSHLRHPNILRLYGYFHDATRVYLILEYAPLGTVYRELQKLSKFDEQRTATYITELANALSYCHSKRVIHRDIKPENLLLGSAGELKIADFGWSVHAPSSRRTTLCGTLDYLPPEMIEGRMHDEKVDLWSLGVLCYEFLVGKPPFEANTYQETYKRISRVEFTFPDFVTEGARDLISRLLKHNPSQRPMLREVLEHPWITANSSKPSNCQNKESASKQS

[11] = target: Cyclin-dependent kinase 2 (Homo sapiens, UniProt P24941); experiment: Inhibition of CDK2A by Caliper mobility shift assay; outline: as §2
[12] = target: Insulin receptor (Homo sapiens, UniProt P06213); experiment: Inhibition of INSR by TR-FRET based LanthaScreen assay; outline: as §1
[13] = target: ALK tyrosine kinase receptor (Homo sapiens, UniProt Q9UM73); experiment: Inhibition of ALK by TR-FRET based LanthaScreen assay; outline: as §3
[14] = target: Mitogen-activated protein kinase 1 (Homo sapiens, UniProt P28482); experiment: Inhibition of ERK2 by Caliper mobility shift assay
Mitogen-activated protein kinase 1, sequence (P28482 whole entry): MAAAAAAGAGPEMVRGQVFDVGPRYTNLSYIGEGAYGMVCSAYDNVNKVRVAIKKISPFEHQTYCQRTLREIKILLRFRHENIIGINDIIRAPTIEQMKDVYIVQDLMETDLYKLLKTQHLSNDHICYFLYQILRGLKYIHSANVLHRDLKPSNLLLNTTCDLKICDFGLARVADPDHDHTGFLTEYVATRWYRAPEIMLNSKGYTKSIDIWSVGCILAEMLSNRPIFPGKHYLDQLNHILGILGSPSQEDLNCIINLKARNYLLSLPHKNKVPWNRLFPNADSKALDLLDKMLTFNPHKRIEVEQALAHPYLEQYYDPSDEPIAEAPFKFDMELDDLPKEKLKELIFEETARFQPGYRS
Outline: (§4)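 Caliper mobility shift kinase assay with phosphorylation of a substrate; IC50 derived from two independent experiments.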

[15] = target: Tyrosine-protein kinase JAK1 (Homo sapiens, UniProt P23458); experiment: Inhibition of JAK1 by TR-FRET based LanthaScreen assay
Tyrosine-protein kinase JAK1, sequence (P23458 whole entry): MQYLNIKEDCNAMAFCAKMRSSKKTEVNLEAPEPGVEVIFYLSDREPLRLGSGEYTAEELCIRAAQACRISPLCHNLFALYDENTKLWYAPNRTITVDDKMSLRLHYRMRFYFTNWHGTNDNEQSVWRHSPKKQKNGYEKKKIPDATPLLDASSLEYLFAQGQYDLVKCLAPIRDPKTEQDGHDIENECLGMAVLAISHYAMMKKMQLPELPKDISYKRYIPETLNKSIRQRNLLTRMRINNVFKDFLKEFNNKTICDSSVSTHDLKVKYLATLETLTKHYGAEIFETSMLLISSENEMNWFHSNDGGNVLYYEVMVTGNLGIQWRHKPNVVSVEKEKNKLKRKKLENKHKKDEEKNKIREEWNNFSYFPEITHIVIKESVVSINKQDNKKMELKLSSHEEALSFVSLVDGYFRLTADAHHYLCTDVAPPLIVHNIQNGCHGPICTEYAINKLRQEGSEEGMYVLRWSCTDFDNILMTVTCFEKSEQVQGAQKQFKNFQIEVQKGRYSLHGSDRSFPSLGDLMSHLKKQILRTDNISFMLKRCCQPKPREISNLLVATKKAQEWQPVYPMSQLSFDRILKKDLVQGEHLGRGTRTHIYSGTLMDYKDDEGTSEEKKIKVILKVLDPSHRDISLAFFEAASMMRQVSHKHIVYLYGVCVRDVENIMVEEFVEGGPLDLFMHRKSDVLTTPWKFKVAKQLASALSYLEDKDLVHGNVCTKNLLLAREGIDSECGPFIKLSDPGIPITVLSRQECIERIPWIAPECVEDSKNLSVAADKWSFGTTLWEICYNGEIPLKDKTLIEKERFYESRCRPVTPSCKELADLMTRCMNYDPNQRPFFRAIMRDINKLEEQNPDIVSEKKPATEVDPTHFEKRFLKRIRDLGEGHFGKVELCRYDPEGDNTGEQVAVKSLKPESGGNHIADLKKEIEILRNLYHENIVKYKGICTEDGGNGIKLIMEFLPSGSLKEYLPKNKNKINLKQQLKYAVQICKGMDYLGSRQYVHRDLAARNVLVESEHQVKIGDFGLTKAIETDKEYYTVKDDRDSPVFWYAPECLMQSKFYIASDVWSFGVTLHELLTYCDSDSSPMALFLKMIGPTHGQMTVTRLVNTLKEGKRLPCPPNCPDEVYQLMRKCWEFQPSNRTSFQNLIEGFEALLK

[16] = target: Tyrosine-protein kinase ABL1 (Homo sapiens, UniProt P00519, T315I); experiment: Inhibition of cABL T315I mutant by Caliper mobility shift assay; outline: as §2
[17] = Inhibition of COT1 by Caliper mobility shift assay; outline: as §4
[18] = target: Tyrosine-protein kinase JAK2 (Homo sapiens, UniProt O60674); experiment: Inhibition of JAK2 by TR-FRET based LanthaScreen assay
[19] = target: cAMP-dependent protein kinase catalytic subunit alpha (Homo sapiens, UniProt P17612); experiment: Inhibition of PKAalpha by TR-FRET LanthaScreen assay
[20] = target: Receptor tyrosine-protein kinase erbB-2 (Homo sapiens, UniProt P04626); experiment: Inhibition of HER2 by TR-FRET based LanthaScreen assay; outline: as §1
[21] = target: Fibroblast growth factor receptor 3 (Homo sapiens, UniProt P22607); experiment: Inhibition of FGFR3 by TR-FRET based LanthaScreen assay; outline: as §1
Fibroblast growth factor receptor 3, sequence (P22607 whole entry): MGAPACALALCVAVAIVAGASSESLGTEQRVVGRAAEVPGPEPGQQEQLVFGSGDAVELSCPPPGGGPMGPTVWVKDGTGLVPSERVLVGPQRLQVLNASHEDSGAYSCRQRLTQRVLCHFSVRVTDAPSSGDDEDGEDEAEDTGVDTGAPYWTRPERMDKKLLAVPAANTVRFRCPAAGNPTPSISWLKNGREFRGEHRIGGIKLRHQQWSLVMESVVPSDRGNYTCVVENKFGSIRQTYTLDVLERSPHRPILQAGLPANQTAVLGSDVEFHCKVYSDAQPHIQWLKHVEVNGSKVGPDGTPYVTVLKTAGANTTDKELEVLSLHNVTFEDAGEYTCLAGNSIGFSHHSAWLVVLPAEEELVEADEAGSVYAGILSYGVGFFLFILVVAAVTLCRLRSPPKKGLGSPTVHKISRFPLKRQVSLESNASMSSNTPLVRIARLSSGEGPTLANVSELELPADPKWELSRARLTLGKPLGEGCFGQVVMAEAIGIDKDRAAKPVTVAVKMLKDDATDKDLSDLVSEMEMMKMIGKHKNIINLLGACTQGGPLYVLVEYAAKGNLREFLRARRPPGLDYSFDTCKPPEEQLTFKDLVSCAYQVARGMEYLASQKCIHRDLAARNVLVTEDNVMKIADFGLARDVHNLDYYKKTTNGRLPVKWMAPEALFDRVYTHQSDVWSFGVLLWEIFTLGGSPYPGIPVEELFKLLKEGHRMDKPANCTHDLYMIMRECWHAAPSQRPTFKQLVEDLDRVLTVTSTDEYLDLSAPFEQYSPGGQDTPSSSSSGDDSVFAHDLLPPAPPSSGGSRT

[22] = target: Vascular endothelial growth factor receptor 2 (Homo sapiens, UniProt P35968); experiment: Inhibition of VEGFR2 by TR-FRET based LanthaScreen assay; outline: as §1
[23] = target: T1, Ephrin type-B receptor 4 (Homo sapiens, UniProt P54760); experiment: Inhibition of EPHB4 by TR-FRET based LanthaScreen assay; outline: as §1
T1 sequence (P54760 whole entry): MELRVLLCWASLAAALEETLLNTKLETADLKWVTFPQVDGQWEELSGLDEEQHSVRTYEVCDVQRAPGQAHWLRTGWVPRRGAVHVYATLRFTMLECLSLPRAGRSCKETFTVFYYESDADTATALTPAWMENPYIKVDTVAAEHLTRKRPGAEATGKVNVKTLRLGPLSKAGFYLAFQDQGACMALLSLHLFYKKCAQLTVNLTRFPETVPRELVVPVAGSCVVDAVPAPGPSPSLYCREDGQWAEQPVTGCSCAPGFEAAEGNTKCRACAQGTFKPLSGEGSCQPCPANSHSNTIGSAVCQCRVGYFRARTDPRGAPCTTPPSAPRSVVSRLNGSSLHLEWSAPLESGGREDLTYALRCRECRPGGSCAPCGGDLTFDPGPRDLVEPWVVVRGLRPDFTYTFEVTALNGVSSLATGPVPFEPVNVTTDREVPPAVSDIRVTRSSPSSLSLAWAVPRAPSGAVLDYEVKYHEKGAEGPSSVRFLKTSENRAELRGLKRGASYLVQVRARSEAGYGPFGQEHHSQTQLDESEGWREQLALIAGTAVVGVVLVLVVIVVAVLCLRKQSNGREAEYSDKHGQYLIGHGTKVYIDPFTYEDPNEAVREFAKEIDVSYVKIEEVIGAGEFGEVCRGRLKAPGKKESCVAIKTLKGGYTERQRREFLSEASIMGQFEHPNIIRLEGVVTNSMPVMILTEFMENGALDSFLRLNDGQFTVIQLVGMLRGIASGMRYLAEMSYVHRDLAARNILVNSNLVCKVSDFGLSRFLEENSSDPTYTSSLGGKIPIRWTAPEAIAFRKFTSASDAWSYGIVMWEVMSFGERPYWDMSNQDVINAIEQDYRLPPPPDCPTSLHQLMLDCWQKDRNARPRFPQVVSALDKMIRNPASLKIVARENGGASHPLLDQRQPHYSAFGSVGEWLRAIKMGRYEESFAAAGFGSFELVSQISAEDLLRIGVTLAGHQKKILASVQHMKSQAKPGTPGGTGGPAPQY

[24] = target: Serine/threonine-protein kinase N1 (Homo sapiens, UniProt Q16512); experiment: Inhibition of PKN1 by Caliper mobility shift assay; outline: as §2
Serine/threonine-protein kinase N1, sequence (Q16512 whole entry): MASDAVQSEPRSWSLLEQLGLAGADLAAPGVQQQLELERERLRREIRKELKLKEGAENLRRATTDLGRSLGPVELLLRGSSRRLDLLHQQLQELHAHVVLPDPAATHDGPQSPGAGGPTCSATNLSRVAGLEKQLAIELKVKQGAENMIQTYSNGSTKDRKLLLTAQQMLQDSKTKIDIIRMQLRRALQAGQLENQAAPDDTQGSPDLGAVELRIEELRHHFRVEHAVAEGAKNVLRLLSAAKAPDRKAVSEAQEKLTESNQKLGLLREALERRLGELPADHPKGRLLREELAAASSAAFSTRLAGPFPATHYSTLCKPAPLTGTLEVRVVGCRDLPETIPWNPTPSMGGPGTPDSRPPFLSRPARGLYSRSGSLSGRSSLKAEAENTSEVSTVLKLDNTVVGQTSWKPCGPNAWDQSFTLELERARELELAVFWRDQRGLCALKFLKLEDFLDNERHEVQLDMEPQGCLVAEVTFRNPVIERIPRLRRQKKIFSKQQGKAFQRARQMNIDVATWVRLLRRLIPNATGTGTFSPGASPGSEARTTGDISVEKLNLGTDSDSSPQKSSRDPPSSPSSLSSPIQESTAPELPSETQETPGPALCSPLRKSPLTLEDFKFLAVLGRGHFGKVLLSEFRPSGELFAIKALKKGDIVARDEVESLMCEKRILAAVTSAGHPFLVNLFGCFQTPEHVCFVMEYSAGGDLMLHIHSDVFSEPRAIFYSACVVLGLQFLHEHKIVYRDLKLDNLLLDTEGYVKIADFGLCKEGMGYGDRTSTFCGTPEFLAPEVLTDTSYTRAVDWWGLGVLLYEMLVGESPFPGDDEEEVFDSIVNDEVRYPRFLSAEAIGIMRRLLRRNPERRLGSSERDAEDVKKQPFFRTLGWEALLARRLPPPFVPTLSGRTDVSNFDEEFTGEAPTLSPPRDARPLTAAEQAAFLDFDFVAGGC

[25] = Inhibition of PKAtau by TR-FRET based LanthaScreen assay; outline: as §3
[26] = target: Platelet-derived growth factor receptor alpha (Homo sapiens, UniProt P16234, V561D); experiment: Inhibition of PDGFRalpha V561D mutant by TR-FRET based LanthaScreen assay; outline: as §1
[27] = target: Proto-oncogene tyrosine-protein kinase receptor Ret (Homo sapiens, UniProt P07949); experiment: Inhibition of RET by TR-FRET based LanthaScreen assay; outline: as §1
[28] = target: Mitogen-activated protein kinase 14 (Homo sapiens, UniProt Q16539); experiment: Inhibition of p38alpha by Caliper mobility shift assay; outline: as §2
[29] = target: Tyrosine-protein kinase receptor UFO (Homo sapiens, UniProt P30530); experiment: Inhibition of Axl by TR-FRET based LanthaScreen assay; outline: as §1
[30] = target: Insulin-like growth factor 1 receptor (Homo sapiens, UniProt P08069); experiment: Inhibition of IGF1R by TR-FRET based LanthaScreen assay; outline: as §1
[31] = target: Tyrosine-protein kinase JAK3 (Homo sapiens, UniProt P52333); experiment: Inhibition of JAK3 by Caliper mobility shift assay; outline: as §2
Tyrosine-protein kinase JAK3, sequence (P52333 whole entry): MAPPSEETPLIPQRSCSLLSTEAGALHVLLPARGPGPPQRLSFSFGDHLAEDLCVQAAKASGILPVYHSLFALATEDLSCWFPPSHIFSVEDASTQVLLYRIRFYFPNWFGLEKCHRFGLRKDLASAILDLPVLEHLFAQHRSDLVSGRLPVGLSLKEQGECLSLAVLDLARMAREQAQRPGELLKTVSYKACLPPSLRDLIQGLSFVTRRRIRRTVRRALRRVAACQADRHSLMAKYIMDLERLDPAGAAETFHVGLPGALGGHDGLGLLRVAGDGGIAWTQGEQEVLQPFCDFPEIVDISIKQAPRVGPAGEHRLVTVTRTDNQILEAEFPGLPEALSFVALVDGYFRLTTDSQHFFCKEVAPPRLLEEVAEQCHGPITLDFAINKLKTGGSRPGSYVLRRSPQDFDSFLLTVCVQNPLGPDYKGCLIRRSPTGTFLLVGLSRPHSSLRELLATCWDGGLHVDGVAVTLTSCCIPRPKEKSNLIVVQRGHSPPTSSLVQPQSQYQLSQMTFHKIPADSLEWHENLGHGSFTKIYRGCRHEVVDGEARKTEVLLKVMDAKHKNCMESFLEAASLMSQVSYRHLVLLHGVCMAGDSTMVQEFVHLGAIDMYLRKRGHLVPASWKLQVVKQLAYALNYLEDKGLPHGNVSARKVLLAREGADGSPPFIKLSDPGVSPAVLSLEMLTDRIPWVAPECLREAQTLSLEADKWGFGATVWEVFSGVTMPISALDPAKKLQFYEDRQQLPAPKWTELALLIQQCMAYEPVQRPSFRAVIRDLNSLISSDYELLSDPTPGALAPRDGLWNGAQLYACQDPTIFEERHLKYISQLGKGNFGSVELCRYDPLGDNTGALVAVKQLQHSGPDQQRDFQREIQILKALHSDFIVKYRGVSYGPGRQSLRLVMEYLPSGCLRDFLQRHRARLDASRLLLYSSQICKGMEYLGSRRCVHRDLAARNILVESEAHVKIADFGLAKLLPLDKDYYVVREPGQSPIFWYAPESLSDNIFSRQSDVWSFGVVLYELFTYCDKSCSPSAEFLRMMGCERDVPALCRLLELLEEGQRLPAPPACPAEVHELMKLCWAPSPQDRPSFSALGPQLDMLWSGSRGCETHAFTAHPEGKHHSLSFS

[32] = target: Tyrosine-protein kinase Lck (Homo sapiens, UniProt P06239); experiment: Inhibition of LCK by TR-FRET based LanthaScreen assay
[33] = target: Mast/stem cell growth factor receptor Kit (Homo sapiens, UniProt P10721); experiment: Inhibition of cKIT by TR-FRET based LanthaScreen assay; outline: as §3
[34] = Inhibition of CDK4D1 by Caliper mobility shift assay; outline: as §4
[35] = target: Serine/threonine-protein kinase N2 (Homo sapiens, UniProt Q16513); experiment: Inhibition of PKN2 by Caliper mobility shift assay; outline: as §2
[36] = target: Tyrosine-protein kinase ZAP-70 (Homo sapiens, UniProt P43403); experiment: Inhibition of ZAP70 by TR-FRET based LanthaScreen assay; outline: as §1

COc1cc(O)c2c(c1)/C=C/C[C@H](O)[C@H](O)C(=O)/C=C\C[C@H](C)OC2=O
t1/2 [1]: 20 min | Stability [2]: 50% | t1/2 [3]: 20 min

COc1cc(O)c2c(c1)CCC[C@H](O)CC(=O)/C=C\C[C@H](C)OC2=O
IC50 [4]: > 10 µM | IC50 [5]: > 10 µM | IC50 [6]: 0.15 µM | IC50 [7]: > 10 µM | IC50 [8]: 4.4 µM | IC50 [9]: > 10 µM | IC50 [10]: > 10 µM | IC50 [11]: > 10 µM | IC50 [12]: > 10 µM | IC50 [13]: 0.763 µM | IC50 [14]: 6.4 µM | IC50 [15]: > 10 µM | IC50 [16]: > 10 µM | IC50 [17]: > 10 µM | IC50 [18]: > 10 µM | IC50 [19]: > 10 µM | IC50 [20]: > 10 µM | IC50 [21]: > 10 µM | IC50 [22]: 0.0058 µM | IC50 [23]: 7.4 µM | IC50 [24]: > 10 µM | IC50 [25]: > 10 µM | IC50 [26]: 0.00723 µM | IC50 [27]: 7.2 µM | IC50 [28]: > 10 µM | IC50 [29]: > 10 µM | IC50 [30]: > 10 µM | IC50 [31]: > 10 µM | IC50 [32]: 4.7 µM | IC50 [33]: 0.673 µM | IC50 [34]: > 10 µM | IC50 [35]: > 10 µM | IC50 [36]: > 10 µM
